# Measured values: publication PMC11220656 (JAC-Antimicrobial Resistance, 2024)
# Assays:
# E. coli strain pb15 [1] = conditions: strain pb15, blood; ref Basra et al. 15; cited from earlier work
# E. coli strain pb3 [2] = conditions: strain pb3, urinary tract infection; ref Basra et al. 15; cited from earlier work
# E. coli strain pb5 = conditions: strain pb5, respiratory; ref Basra et al. 15; cited from earlier work
# E. coli strain pb15 [3] = assay: Growth curve inhibition, clinical strain pb15; type: cell-based, Escherichia coli; conditions: for Effect on growth of pb15 (in words): AMP at 40 µM
# Method in brief: (§1)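 Overnight E. coli clinical isolate cultures in Mueller–Hinton broth (150 rpm, 37°C) diluted 1:100 in MHB, with test peptide at 40 µM or in a 2-fold series from 40 to 5 µM, in triplicate. OD600 read every 30 min for 24 h with continuous shaking. Log-phase linear values were log2-transformed against time, slope taken as growth rate, normalized to a no-peptide control, and compared with wild-type peptide by Student's t test.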
# E. coli strain pb35 = assay: Growth curve inhibition, clinical strain pb35; type: cell-based, Escherichia coli; conditions: for Effect on growth of pb35 (in words): AMP at 40 µM
# Method in brief: as §1
# E. coli strain pb3 [4] = assay: Growth curve inhibition, clinical strain pb3; type: cell-based, Escherichia coli; conditions: for Effect on growth of pb3 (in words): AMP at 40 µM; for Concentration giving significant growth inhibition of pb3: 2-fold serial dilution 40 to 5 µM, triplicates, compared with WT peptide
# Method in brief: as §1
# [5] = system: clinically derived E. coli strains pb3, pb15 and pb35; assay: Growth inhibition across the clinical strains pb3, pb15 and pb35; type: cell-based, Escherichia coli; conditions: AMP at 40 µM
# Method in brief: as §1
# [6] = 2-fold serial dilution 40 to 5 µM, triplicates, compared with WT peptide
Compound,Effect on growth of pb15 (in words) (E. coli strain pb15 [3]),Effect on growth of pb35 (in words) (E. coli strain pb35),Effect on growth of pb3 (in words) (E. coli strain pb3 [4]),Growth inhibition across all three clinical strains (in words) [5],Concentration giving significant growth inhibition of pb3 (E. coli strain pb3 [4]),further results
"CC(C)(O/N=C(\C(=O)N[C@@H]1C(=O)N2C(C(=O)[O-])=C(C[n+]3ccccc3)CS[C@H]12)c1csc(N)n1)C(=O)O [CAZ, ceftazidime]",–,–,–,–,–,CAZ MIC (E. coli strain pb15 [1]): 128 mg/L; CAZ MIC (E. coli strain pb3 [2]): 4 mg/L; CAZ MIC (E. coli strain pb5): 0.5 mg/L
ILPWAWPWWPWRR [IndoK5A],reduced but still significant effect,greater effect,greater effect,–,–,–
ILPWCWPWWPWRR [IndoK5C],reduced but still significant effect,greater effect,greater effect,–,–,–
ILPWDWPWWPWRR [IndoK5D],–,–,–,equivalent response across all three strains,20 µM,Concentration giving significant growth inhibition of pb15 (E. coli strain pb15 [3]; [6]): 10 µM
"ILPWKWPWWPWRR [indolicidin, reference compound]",–,–,–,–,–,Dose-response of growth inhibition of pb3 (in words) (E. coli strain pb3 [4]; serial dilution 40 to 5 µM): not inhibited across the concentrations tested
ILPWLWPWWPWRR [IndoK5L],–,–,–,equivalent response across all three strains,20 µM,Concentration giving significant growth inhibition of pb35 (E. coli strain pb35; [6]): 20 µM
